# Data published in PMC5515376 (Nature, 2016).
# Like-named read-outs stand apart in the source and are kept apart here.
# Experiments:
# [1] = test system: P. falciparum Dd2; assay: In vitro P. falciparum blood-stage growth inhibition assay; type: cell-based, Plasmodium falciparum
# [2] = test system: Mammalian cells (HepG2, A549, and HEK293); assay: Mammalian cell cytotoxicity; type: cell-based; settings: initial characterization
# How it was run: (§1)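 HepG2, A549 or HEK293 cells were grown in DMEM with 10% FBS and 1% antibiotic–antimycotic and tested mycoplasma-free. Cells (1 × 10^6) were seeded one day before treatment. They were exposed to ascending compound doses for 72 h, and viability was read by CellTiter-Glo.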
# [3] = test system: P. falciparum NITD609^R; assay: Blood-stage growth inhibition, P. falciparum NITD609^R strain; type: cell-based, Plasmodium falciparum
# How it was run: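 Asexual blood-stage parasites were cultured to 3–8% parasitaemia, counted on Giemsa smears, and diluted in medium to 2.0% parasitaemia and 2.0% haematocrit. This suspension was added to compound dispensed from DMSO, giving a final 1% parasitaemia and 1% haematocrit, with mefloquine as control. Plates were incubated for 72 h at 37 °C. Growth was read by SYBR Green I fluorescence in Tris/EDTA/saponin/Triton X-100 lysis buffer.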
# [4] = Solubility assay in PBS; type: physicochemical; settings: for PBS solubility: PBS pH 7.4 with 1% DMSO
# How it was run: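 Compound was prepared at 100 µM in triplicate, both in 100% DMSO and in PBS pH 7.4 with 1% DMSO. Samples were shaken at 750 r.p.m. for 18 h at room temperature. Analysis was by UPLC–MS with single-ion detection. PBS response was fitted to a two-point calibration built from the DMSO samples.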
# [5] = test system: parasite cytosolic Na^+ concentration; assay: Parasite cytosolic Na+ concentration measurement; type: cell-based, Plasmodium falciparum; settings: after treatment
# [6] = test system: P. falciparum 3D7 stage IV–V gametocytes; assay: In vitro transmission-blocking assay; type: cell-based, Plasmodium falciparum
# How it was run: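 3D7 cultures were treated 3 days with 50 mM N-acetyl-D-glucosamine to remove asexual parasites. Stage IV–V gametocytes were then isolated on a discontinuous Percoll gradient. Gametocytes (1.0 × 10^5 per well) were incubated with compound for 72 h. Viability was measured by CellTiter-Glo luminescence.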
# [7] = Plasma protein binding assay; type: in vitro ADME
# How it was run: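 Binding was measured by equilibrium dialysis in a RED device. Compound at 5 µM, in duplicate, was placed in mouse plasma (0.95% acetonitrile, 0.05% DMSO) against PBS pH 7.4. Incubation was 5 h at 37 °C with 350 r.p.m. orbital shaking. Both sides were analysed by UPLC–MS with single-ion detection.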
# [8] = Metabolic stability assay, human liver microsomes; type: in vitro ADME
# How it was run: (§2)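 Liver microsomes (0.2 mg ml−1) were incubated with compound (0.5 and 5 µM) plus NADPH for 0, 10 and 90 min. Human microsomes or mouse CD-1 microsomes were used, as named in each line. Compound depletion was measured by LC–MS/MS and used to estimate Km, Vmax and half-life.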
# [9] = Metabolic stability assay, mouse liver microsomes; type: in vitro ADME
# How it was run: as §2
# [10] = Mouse pharmacokinetics assay; type: in vivo; settings: CD-1 mice; for AUC0-t: t = 24 h
# How it was run: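 Female CD-1 mice received single intravenous and oral doses. Parameters were estimated by non-compartmental analysis.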
# [11] = test system: HepG2 cell line; assay: Mammalian cell cytotoxicity assay; type: cell-based, human; settings: for CC50: read-out: HepG2 CC50, 72 h; for Cytotoxicity: HepG2 cell line
# How it was run: as §1
# [12] = target: hERG channel (Homo sapiens, UniProt Q12809); assay: hERG channel inhibition assay; type: cell-based; settings: read-out: hERG IC50; IKr
# Chain of hERG channel (Q12809 whole entry): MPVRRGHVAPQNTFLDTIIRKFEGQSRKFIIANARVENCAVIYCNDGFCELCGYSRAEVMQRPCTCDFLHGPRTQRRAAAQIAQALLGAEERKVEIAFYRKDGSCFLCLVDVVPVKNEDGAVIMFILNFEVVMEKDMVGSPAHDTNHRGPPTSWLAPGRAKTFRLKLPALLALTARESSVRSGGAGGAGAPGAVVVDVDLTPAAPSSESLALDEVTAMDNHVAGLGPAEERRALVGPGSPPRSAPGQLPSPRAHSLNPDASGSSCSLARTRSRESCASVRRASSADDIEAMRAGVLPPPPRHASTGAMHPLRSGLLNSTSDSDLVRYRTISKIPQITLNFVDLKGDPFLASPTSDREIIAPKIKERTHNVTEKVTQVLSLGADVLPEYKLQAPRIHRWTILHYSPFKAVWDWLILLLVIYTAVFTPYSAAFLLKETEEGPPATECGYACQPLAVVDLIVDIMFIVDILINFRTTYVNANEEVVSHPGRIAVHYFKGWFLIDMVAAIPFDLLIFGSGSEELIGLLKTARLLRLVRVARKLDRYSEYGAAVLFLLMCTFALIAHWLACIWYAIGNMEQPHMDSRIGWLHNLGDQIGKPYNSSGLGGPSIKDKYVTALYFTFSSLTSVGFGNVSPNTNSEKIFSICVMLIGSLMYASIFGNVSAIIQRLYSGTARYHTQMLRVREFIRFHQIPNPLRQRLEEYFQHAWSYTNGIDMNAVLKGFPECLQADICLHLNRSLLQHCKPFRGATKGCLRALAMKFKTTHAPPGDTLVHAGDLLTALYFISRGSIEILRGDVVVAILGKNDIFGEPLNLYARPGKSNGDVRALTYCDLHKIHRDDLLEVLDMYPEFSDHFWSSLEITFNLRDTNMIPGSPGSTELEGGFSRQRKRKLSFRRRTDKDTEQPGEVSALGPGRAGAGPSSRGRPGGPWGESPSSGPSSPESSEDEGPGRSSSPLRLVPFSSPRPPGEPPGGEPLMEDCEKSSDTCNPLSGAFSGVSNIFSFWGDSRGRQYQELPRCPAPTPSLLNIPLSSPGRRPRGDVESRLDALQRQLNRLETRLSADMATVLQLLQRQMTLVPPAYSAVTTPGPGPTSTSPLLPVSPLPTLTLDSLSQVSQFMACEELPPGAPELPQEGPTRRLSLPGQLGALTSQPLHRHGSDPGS
# How it was run: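 hERG current was measured in hERG-expressing cell lines by automated patch clamp (QPatch-HTX).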
# [13] = test system: P. falciparum (NF54) male and female stage-V gametocytes; assay: Dual gamete formation assay; type: cell-based, Plasmodium falciparum
# [14] = test system: P. berghei (ANKA) liver stage; assay: In vitro P. berghei liver-stage assay; type: cell-based, Plasmodium berghei; settings: P. berghei (ANKA), Liver stage
# How it was run: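 HepG2 cells (~17,500 per well, in duplicate) were cultured 18–24 h, then the medium was exchanged and compound added. After 1 h, 4,000 P. berghei ANKA GFP–luc sporozoites per well were added, freshly dissected from A. stephensi mosquitoes. Plates were spun 10 min at 1,000 r.p.m. and incubated 48 h at 37 °C. Parasite load was read by Bright-Glo luminescence.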
# [15] = test system: P. falciparum (NF54) liver stage; assay: In vitro P. falciparum liver-stage assay; type: cell-based, Plasmodium falciparum
# [16] = test system: P. falciparum (NF54) gametocytes; assay: In vitro transmission-blocking imaging assay; type: cell-based, Plasmodium falciparum
# How it was run: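 Highly synchronous NF54 pf-LUC-GFP gametocytes were induced from a single asexual cycle. They were exposed to 16 compound doses, with final controls of 0.4% DMSO and 5 µM puromycin, for 72 h at 37 °C under 5% CO2/5% O2/90% N2 and 60% humidity. MitoTracker Red CM-H2XRos was then added overnight, and plates were imaged after ≥1 h at room temperature. IC50 came from a 4-parameter variable-slope fit.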
# [17] = test system: P. berghei (ANKA GFP-luc) blood-stage parasites; assay: In vivo P. berghei blood-stage assay; design: species or system Plasmodium berghei; settings: CD-1 mice; single 100 mg kg^−1 dose; parasites re-emerge very quickly
# [18] = read-out: PfDd2 EC50, asexual blood-stage parasites (Dd2), SAR table
# [19] = read-out: Pf, Dd2 EC50, blood stage
# [20] = printed in the IV (3) column, PO (10) vs IV (3) mg/kg
# [21] = P. falciparum (Dd2), Blood stage
smiles,measurement,setting,value
COc1ccc(NC(=O)N2CCCCN3[C@H](CO)[C@H](c4ccc(C#Cc5ccccc5C#N)cc4)[C@@H]3C2)cc1 [BRC4873],EC50,[1]; [18],261 nM
COc1ccc(-c2ccccc2[C@H]2[C@@H](C#N)N(C(=O)C3CCCC3)[C@H]2CO)cc1 [BRD0026],EC50,"[1]; read-out: EC50, asexual blood stages, in vitro",346 nM
same,Cytotoxicity (in words),[2],low cytotoxicity
same,Potency against Pf NITD609^R,[3]; relative to Dd2,selectively reduced potency
same,EC50,[3]; strain carrying a point mutation in P. falciparum ATPase4,1770 nM
same,Solubility (in words),[4]; initial characterization,good solubility
same,Parasite cytosolic Na^+ concentration,[5],rapid increase
same,EC50,"[6]; read-out: EC50, late-sexual blood stages, in vitro",1980 nM
COc1ccc(NC(=O)N2CCCCCN3[C@H](CO)[C@H](c4ccc(C#Cc5ccccc5)cc4)[C@@H]3C2)cc1 [BRD0185],EC50,[1]; [18],87 nM
COc1ccc(NC(=O)N2CCCCN3[C@H](CN)[C@H](c4ccc(C#Cc5ccccc5)cc4)[C@@H]3C2)cc1 [BRD1095],EC99.9,[1]; P. falciparum Dd2,60 nM
same,EC50,[1]; [19],10 nM
same,EC50,[1]; [18],10 nM
same,Mouse Plasma protein binding,[7],99.3%
same,Human Clint,[8],< 20 µL/min/mg
same,Mouse Clint,[9],< 20 µL/min/mg
same,AUC0-inf,[10]; IV (3) mg/kg,14.9 µM·h
same,CL,[10]; IV (3) mg/kg,6.7 mL/min/kg
same,MRT0-inf,[10]; IV (3) mg/kg,39.2 h
same,Vss,[10]; IV (3) mg/kg,16 L/kg
same,AUC0-t,[10]; IV (3) mg/kg,7 ^¶ µM*hr
same,Cmax,[10]; PO (10) mg/kg,600 nM
same,T1/2,[10]; PO (10) mg/kg,28.8 h
same,Tmax,[10]; PO (10) mg/kg,4 h
same,AUC0-t,[10]; PO (10) mg/kg,11.7 ^¶ µM*hr
same,F,[10]; [20],50%
same,CC50,[11],15600 nM
same,PBS solubility,[4],25 µM
same,IC50,[12],5100 nM
COc1ccc(NC(=O)N2CCCCN3[C@H](CO)[C@H](c4ccc(C#Cc5ccccc5)cc4)[C@]3(CO)C2)cc1 [BRD2936],EC50,[1]; [18],1870 nM
COc1ccc(NC(=O)N2CCCCN3[C@H](COCCC(=O)O)[C@H](c4ccc(C#Cc5ccccc5)cc4)[C@@H]3C2)cc1 [BRD3316],EC50,[1]; [21],19 nM
same,EC50,[1]; [19],23 nM
same,EC50,[1]; [18],22 nM
same,Human Clint,[8],34 µL/min/mg
same,Mouse Clint,[9],38 µL/min/mg
same,AUC0-inf,[10]; IV (3.2) mg/kg,13.2 µM·h
same,CL,[10]; IV (3.2) mg/kg,7.1 mL/min/kg
same,MRT0-inf,[10]; IV (3.2) mg/kg,3.3 h
same,T1/2,[10]; IV (3.2) mg/kg,2.3 h
same,Vss,[10]; IV (3.2) mg/kg,1.4 L/kg
same,AUC0-inf,[10]; PO (13) mg/kg,33.5 µM·h
same,Cmax,[10]; PO (13) mg/kg,6800 nM
same,F,[10]; PO (13) mg/kg,63%
same,MRT0-inf,[10]; PO (13) mg/kg,3.9 h
same,T1/2,[10]; PO (13) mg/kg,2.4 h
same,Tmax,[10]; PO (13) mg/kg,1 h
same,AUC0-t,[10]; PO (13) mg/kg,33.5 ^¶ µM*hr
same,Cytotoxicity,[11],no significant cytotoxicity
same,CC50,[11],> 50000 nM
same,PBS solubility,[4],91 µM
same,IC50,[12],> 10000 nM
COc1ccc(NC(=O)N2CCCCN3[C@H](CO)[C@H](c4ccc(C#Cc5ccccc5)cc4)[C@@H]3C2)cc1 [BRD3444],EC50,[1]; [21],9 nM
same,EC50,[1]; [19],9 nM
same,EC50,[1]; [18],11 nM
same,"Potency across P. falciparum Dd2, PfscDHODH and Pf NITD609^R",[1]; three P. falciparum strains,equipotent
same,Mouse Plasma protein binding,[7],99.9%
same,Human Clint,[8],142 µL/min/mg
same,EC50,"[13]; read-out: EC50, gamete formation, female (F)",804 nM
same,EC50,"[13]; read-out: EC50, gamete formation, male",~1000 nM
same,Mouse Clint,[9],248 µL/min/mg
same,AUC0-inf,[10]; IV (3) mg/kg,1.4 µM·h
same,CL,[10]; IV (3) mg/kg,72 mL/min/kg
same,MRT0-inf,[10]; IV (3) mg/kg,2.8 h
same,T1/2,[10]; IV (3) mg/kg,3.7 h
same,Vss,[10]; IV (3) mg/kg,12 L/kg
same,AUC0-t,[10]; IV (3) mg/kg,1.2 ^¶ µM*hr
same,AUC0-inf,[10]; PO (10) mg/kg,4 µM·h
same,Cmax,[10]; PO (10) mg/kg,600 nM
same,T1/2,[10]; PO (10) mg/kg,3.2 h
same,Tmax,[10]; PO (10) mg/kg,0.5 h
same,AUC0-t,[10]; PO (10) mg/kg,4 ^¶ µM*hr
same,F,[10]; [20],86%
same,EC50,[14],140 nM
same,Cytotoxicity,[11],no significant cytotoxicity
same,CC50,[11],> 50000 nM
same,PBS solubility,[4],< 1 µM
same,EC50,[15],1310 nM
same,EC50,"[16]; read-out: EC50, early (E, stages I–III) gametocytes",282 nM
same,EC50,"[16]; read-out: EC50, late (L, stages IV–V) gametocytes",1440 nM
same,IC50,[12],5200 nM
same,EC50,"[6]; P. falciparum (3D7), Gametocyte (IV-V)",663 nM
COc1ccc(NC(=O)N2CCCCN3[C@H](CN(C)C(C)C)[C@H](c4ccc(C#Cc5ccccc5)cc4)[C@@H]3C2)cc1 [BRD4716],EC50,[1]; [18],24 nM
COc1ccc(NC(=O)N2CCCCN3[C@H](CO)[C@H](c4ccc(C#CC5CC5)cc4)[C@@H]3C2)cc1 [BRD5774],EC50,[1]; [18],12200 nM
COc1ccc(NC(=O)N2CCCCN3[C@H](CN4CCN(C)CC4)[C@H](c4ccc(C#Cc5ccccc5)cc4)[C@@H]3C2)cc1 [BRD6479],EC50,[1]; [18],158 nM
COc1ccc(NC(=O)N2CCCCN3[C@H](CN4CCC4)[C@H](c4ccc(C#Cc5ccccc5)cc4)[C@@H]3C2)cc1 [BRD8493],EC50,[1]; [18],116 nM
COc1ccc(NC(=O)N2CCCN3[C@H](CO)[C@H](c4ccc(C#Cc5ccccc5)cc4)[C@@H]3C2)cc1 [BRD9599],EC50,[1]; [18],850 nM
"C[C@H]1[C@H](OC(=O)CCC(=O)O)O[C@@H]2O[C@@]3(C)CC[C@H]4[C@H](C)CC[C@@H]1[C@@]24OO3 [artesunate, reference compound]",Effect on parasites,[17],rapid suppression of parasites
same,Parasite cytosolic Na^+ concentration,[5],constant
"O=C1C(O)=C([C@H]2CC[C@H](c3ccc(Cl)cc3)CC2)C(=O)c2ccccc21 [atovaquone, reference compound]",EC90,"[1]; Plasmodium falciparum, DD2",2 nM
OC(c1cc(C(F)(F)F)nc2c(C(F)(F)F)cccc12)C1CCCCN1 (centres unmarked) [mefloquine],Parasite cytosolic Na^+ concentration,[5],constant
